Only some compounds are listed: those with a hit (about 1.3% of all), similar ones and a draw of the others.
TAG inh – inhibitors of triacylglycerol accumulation; H9c2 cells, Nile Red lipid (TAG) fluorescence; cells loaded with 200 µM oleic acid; inhibition, % at 12.5 µM; hit rate 0.66% among 230,000; AID 651582;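 active = pattern-corrected inhibition of lipid staining of at least 50% with the nuclear-stain viability signal not falling by more than 50%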;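 note: 0% = DMSO wells and 100% = triacsin C control wells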
LANA-H2A inh – blocks KSHV LANA binding to histone H2A/H2B | cell-free LANA-H2A/H2B peptide, fluorescence polarization | inhibition, % (no concentration beside the values) | AID 2629 | hit rate 0.6% among 320,000; in the data active = inhibition mostly above about 10%, no sharp cut-off; inactive = mostly below about 6.7%
STK33 inh – inhibitors of human STK33 kinase; Q9BYT3; purified STK33, MBP phosphorylation, ADP-Glo luminescence; inhibition, % at 10 µM; hit rate 0.073% among 320,000;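 active = inhibition at or above 25%, using the most active replicate where run in duplicate; inactive = inhibition below 25%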
Target sequence (Q9BYT3 whole entry, looked up): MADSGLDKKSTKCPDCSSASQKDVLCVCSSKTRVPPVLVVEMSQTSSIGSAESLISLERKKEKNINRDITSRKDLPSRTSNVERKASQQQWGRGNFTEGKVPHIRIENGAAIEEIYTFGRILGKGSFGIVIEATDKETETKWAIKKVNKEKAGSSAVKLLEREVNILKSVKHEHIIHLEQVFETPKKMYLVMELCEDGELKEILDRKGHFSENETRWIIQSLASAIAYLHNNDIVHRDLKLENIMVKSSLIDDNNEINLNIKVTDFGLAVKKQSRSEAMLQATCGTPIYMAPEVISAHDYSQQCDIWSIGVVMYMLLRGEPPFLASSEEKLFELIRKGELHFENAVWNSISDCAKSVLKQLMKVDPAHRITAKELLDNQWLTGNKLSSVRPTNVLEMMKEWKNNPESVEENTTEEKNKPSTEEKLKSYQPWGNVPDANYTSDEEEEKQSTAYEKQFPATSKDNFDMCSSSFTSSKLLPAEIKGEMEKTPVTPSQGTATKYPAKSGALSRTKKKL
GSK3A inh – blocks human GSK-3 alpha kinase; P49840; ADP-Glo luminescence, 60 min; inhibition, % at 10 µM; hit rate 0.1% among 320,000; AID 2650;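 active = more than half of replicates show inhibition above 20%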;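 note: GST-tagged GSK-3 alpha with peptide substrate and 25 µM ATP; 0% = DMSO neutral wells and 100% = GW8510 positive control wells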
Hep lipid drop – modulators of hepatic lipid droplet formation; AML12 mouse hepatocytes, oleate lipid droplets, BODIPY imaging; hit rate 0.4% among 240,000; AID 1656; inhibition, % at 6.5 µM;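 active = lipid droplet intensity inhibited by at least 50%, with more than 500 cells counted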
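Assay system: AML12 mouse liver cells | Compound: 6.5 µM single-point dosing | Schedule: Overnight exposure | Technique: Fluorescence imaging, 20x objective, two fields per well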
GSK3B inh – human GSK3beta kinase inhibition; P49841; GST-GSK3beta kinase, ADP-Glo luminescence, 60 min; active compounds read low; activity score (negative = inhibition), % at 10 µM; hit rate 0.038% among 300,000; AID 2097;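 active = more than half of replicate wells score below -50%, meaning over 50% inhibition versus plate controls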;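 note: 0% = median DMSO wells and -100% = median GW8510 positive control wells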
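Test system – GST-tagged human GSK3beta kinase, cell-free · Incubation – 60 min enzyme reaction, room temperature · Signal – ADP-Glo luminescence · Also added – peptide substrate and ATP at 25 µM · Controls – DMSO neutral wells and GW8510 at 20 µM as positive · Buffer or medium – Tris/MgCl2 kinase buffer · Measure – Luminescence-derived activity versus plate DMSO and GW8510 wells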
Hep lipid conf – hepatic lipid droplet formation inhibition, confirmed; shares compounds with Hep lipid drop; AML12 mouse hepatocytes, BODIPY lipid droplet imaging; droplets induced with 100 µM oleic acid; inhibition, % at 5.2 µM; hit rate 65% among 870;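 active = inhibition of lipid droplet metric at least 50%, with more than 300 cells in each of four replicates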;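 note: plate controls were DMSO with oleic acid for no effect and 5 µM Triacsin-C for full effect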
AML12 cytotox – AML12 hepatocyte cytotoxicity (counter-screen) | shares compounds with Hep lipid drop | AML12 mouse hepatocytes, DAPI nuclear morphology cytotoxicity imaging; active compounds read high; cells fed 100 µM oleate overnight | z-score at 5 µM | hit rate 3% among 870 | AID 463200; in the data active = z-score above about 6.3;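 note: compound exposure lasted overnight at 37 °C before fixation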
AML12 tox ATP – confirmation of cytotoxicity in AML12 mouse hepatocytes; shares compounds with Hep lipid drop; AML12 mouse hepatocyte viability, ATP luminescence; cells loaded with 100 µM oleic acid; cytotoxicity, % at 50 µM; 530 tested, under 10 active;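 active = cytotoxicity above 50% in each of four replicates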;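 note: compound exposure lasted overnight at 37 °C before the ATP read; 0% = DMSO-treated cells and 100% = wells with no cells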
An asterisk follows results filed as active; . = no result given.

SMILES	TAG inh	LANA-H2A inh	STK33 inh	GSK3A inh	Hep lipid drop	GSK3B inh	Hep lipid conf	AML12 cytotox	AML12 tox ATP
Cc1cccc(/C=C2\CCC(C3CCCC3)C2=O)c1 (centres undefined)	.	-6	0	-3	2	0	.	.	.
C=CCN(C(=O)c1csnn1)C(C(=O)NCc1ccccc1)c1c(F)cccc1Cl (centres undefined)	.	1	-1	-1	-2	1	.	.	.
COc1cc(O)c(C(CCN2CCOCC2)c2ccc3c(c2)OCO3)c(OC)c1 (centres undefined)	9	3	0	.	-1	0	.	.	.
COc1ccc(NC(=O)CSc2nc3ccccc3nc2N2CCCCC2)cc1	7	-3	-2	-2	73*	1	108*	-0.72	1
CCCCc1nnc(NC(=O)C2CC(=O)N(c3ccc4c(c3)OCCO4)C2)s1 (centres undefined)	.	2	0	-15	-3	-4	.	.	.
CCCCN(C(=O)CCC(=O)Nc1cc(C)on1)C(C(=O)NC1CCCC1)c1ccc(OCC)cc1 (centres undefined)	.	4	-1	-1	74*	1	91*	-0.33	9
O=[N+]([O-])c1cc2c(c(CSc3nnc(Nc4ccccc4)s3)c1)OCOC2	39	3	-2	-2	64*	-2	93*	-1.6	9
COc1ccccc1CCC(=O)Nc1ccc2c(c1)c(=O)n(C)n2Cc1ccc(F)cc1	34	.	.	.	.	.	.	.	.
Nc1ccc2nc(SCC(=O)Nc3ccc(N4CCOCC4)c(Cl)c3)sc2c1	.	-3	0	-2	-1	0	.	.	.
CCn1cc(CCCC(=O)NCc2cccc(OC)c2)c2ccccc21	.	-3	-1	-2	80*	-1	88*	-0.14	7
CC(=O)c1cc(-c2ccccc2)n(CCC(=O)NC2CCCC2)c1C	.	-5	-1	-1	0	2	.	.	.
CCC(NC(=O)c1cc(COc2cncc(Cl)c2)on1)c1ccncc1 (centres undefined)	.	0	0	-2	65*	1	11	-0.58	.
CCOc1ccc(-c2csc(NNC3=NCCCCC3)n2)cc1	.	4	1	1	84*	-1	111*	-0.65	15
CCN1C(=O)c2ccccc2Sc2ccc(C(=O)NCCC(C)C)cc21	.	-1	0	0	95*	1	98*	0.8	.
CS(=O)(=O)Nc1ccccc1Oc1ccccc1	17	3	-2	0	0	-3	.	.	.
Cc1cc(NC(=O)c2cc3ccccc3o2)cc(C)c1OCC(=O)N1CCOCC1	.	-3	8	0	91*	1	107*	-0.82	34
CCn1c2ccccc2c2cc(/C=N/O)ccc21	20	9	-1	-1	2	-23	.	.	.
COc1ccc(CCN2CC(C(=O)Nc3ccccc3F)CC2=O)cc1OC (centres undefined)	-12	-1	-1	-1	.	-4	.	.	.
Cc1cccc(OCC(=O)N(Cc2ccc(C)o2)C2CCS(=O)(=O)C2)c1 (centres undefined)	.	-6	1	-10	7	-3	.	.	.
CCN(CC)S(=O)(=O)c1ccc(N2C(=O)CC2(/C=C/c2ccccc2)C(=O)NC2CCCC2)cc1 (centres undefined)	.	5	0	-1	63*	1	74	0.43	.
Cc1cccc(NC(=O)N2CCC(C(=O)c3ccc(F)cc3)CC2)c1	.	1	0	0	84*	1	98*	-0.69	13
O=C1c2ccccc2C2=Nc3ccccc3SC(c3cccc(F)c3)C12 (centres undefined)	.	.	.	.	66*	1	65	8.8*	.
Cc1c(Cl)cccc1N(CC(=O)NC(C)c1ccccc1)S(C)(=O)=O (centres undefined)	-8	-2	0	0	58*	1	47	-0.75	.
CCCCn1c(=O)[nH]c(=O)c2c1nc(-c1ccc(-c3ccccc3)cc1)n2C	.	4	0	-3	64*	1	70*	-0.69	-5
NS(=O)(=O)c1ccc(CCNC(=O)CSc2nc3ccsc3c(=O)n2Cc2ccccn2)cc1	-9	.	.	.	.	.	.	.	.
SMILES	TAG inh	LANA-H2A inh	STK33 inh	GSK3A inh	Hep lipid drop	GSK3B inh	Hep lipid conf	AML12 cytotox	AML12 tox ATP
Cc1ccc(CNC(=O)c2ccc3nc4[nH]c5ccccc5c4nc3c2)cc1	.	.	.	.	55*	3	91*	-0.28	.
C[C@H](NS(=O)(=O)c1c(Cl)cccc1Cl)C(=O)NNC(=O)COc1ccccc1F	1	9	0	-1	.	.	.	.	.
CCOC(=O)c1sc2cc([N+](=O)[O-])cc(SCCO)c2c1N	-27	4	-1	-2	52*	3	61*	-0.48	.
O=C1/C(=C/c2ccc([N+](=O)[O-])cc2)CCC1C1CCCC1 (centres undefined)	.	-3	1	-2	54*	4	15	-0.71	.
O=c1cc(CSc2ccc(Cl)cc2)nc(-c2ccccn2)[nH]1	.	3	-2	-3	.	-2	.	.	.
CCCOc1ccc(CNC(=O)c2ccc3nc(N4CCOCC4)sc3c2)cc1	37	-3	0	2	54*	4	99*	-0.65	12
Cc1ccc(S(=O)(=O)N2CCN(C(=O)c3c(-c4ccccc4)noc3C)CC2)cc1	.	-5	-1	-2	-6	3	.	.	.
Cc1ccc(Nc2nc(N)nc(CN3CCN(C)CC3)n2)cc1	28	-1	-1	1	9	-1	.	.	.
C=CCn1c(-c2c(C)nc3cc(C)ccn23)n[nH]c1=S	.	3	5	-2	-16	0	.	.	.
COc1ccc(Nc2nc(C(=O)N3CCc4cc(OC)c(OC)cc4C3)cs2)cc1	16	-1	3	1	-4	0	.	.	.
CCN1C(=O)c2ccccc2Sc2ccc(C(=O)NC(C)C)cc21	.	-2	-2	-4	-1	-1	.	.	.
CCCN(CCC)C1Sc2ccc(C(=O)OC)cc2NC1=O (centres undefined)	.	-1	-1	-1	-1	-2	.	.	.
CCCCNC(=O)c1ccc2c(c1)N(C)C(=O)c1ccccc1S2	.	-2	-2	-2	78*	0	71*	0.54	13
CSc1ccc(C2c3[nH]c4ccccc4c3CCN2C(=O)c2cc(C)n(C)n2)cc1 (centres undefined)	.	-2	-1	1	44	3	.	.	.
COc1ccc(N=Cc2cccc(C)c2O)cc1Cl	.	0	0	0	1	1	.	.	.
CCOc1cc2[nH]c(=S)n(CCc3ccc(OC)c(OC)c3)c(=O)c2cc1OCC	.	-1	-1	-1	-33	0	.	.	.
CCOc1ccc(CCNC(=O)COC(=O)c2cc(OC)cc(OC)c2)cc1OCC	11	-3	0	-9	61*	0	94*	-0.87	7

Screening data from PubChem BioAssay.
